In paper PMC3828522 (Genes & Development, 2013):
Substitutions are numbered along the chain they refer to. Numbers in names are those of the source. Values belong to the molecule of their own block, whether it stands above or below them.

Assays:
[1] = system: double-stranded Pho DNA-binding site; assay: EMSA, DNA binding; parameters: species or system Drosophila; conditions: ^32P end-labeled probe, protein without partner
[2] = system: Sfmbt 4MBT, Ser633 and Ser673 mutated into proline; assay: GST pull-down and SPR, Sfmbt Ser633/Ser673 to proline mutant; assay type: binding, Drosophila; conditions: relative to wild type
Method in brief: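 Mutant and wild-type 6xHis-tagged Sfmbt 4MBT expressed in E. coli. GST pull-down: GST-Pho spacer (E. coli, GST column plus gel filtration) on beads with 4MBT, 2 h at 4°C in 50 mM Tris-HCl, 150 mM NaCl, 1 mM DTT; three washes, boiled in Laemmli buffer.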

[3] = system: Scm; assay: Pho:Scm complex formation in vitro; assay type: binding, Drosophila; conditions: Supplemental Fig. S5C
[4] = system: Flag-tagged Pho (full-length); assay: Anti-Flag affinity purification of full-length Pho-Flag:Sfmbt complexes; assay type: binding, Drosophila; conditions: coimmunoprecipitation, full-length proteins, baculovirus system
Method in brief: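 Full-length Pho-Flag with wild-type or mutant Sfmbt expressed and purified in a baculovirus system. Cells lysed by three sonication cycles (30 bursts, 30 sec on ice each). Complexes isolated by anti-Flag affinity purification; bound proteins detected by Western blot with the indicated antibodies.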

[5] = system: endogenous Pho; assay: Pull-down of Sfmbt-CTAP proteins from embryo nuclear extracts; assay type: binding, Drosophila; conditions: nuclear extracts of 0- to 12-h-old embryos, IgG sepharose, Western blot
[6] = system: Ubx misexpression in Sfmbt^1 homozygous cell clones; assay: Genetic rescue assay, repression of Ubx in Sfmbt^1 homozygous clones; assay type: in vivo, Drosophila; conditions: imaginal disc
[7] = system: PREs of PcG target genes; assay: ChIP of Sfmbt-CTAP proteins at PREs; assay type: in vivo, Drosophila
Method in brief: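 Sfmbt-CTAP transgenes (wild-type, G635K/A638E double mutant, ΔMBT1 truncation) expressed ubiquitously via daughterless-Gal4 in wild-type third instar larvae. Chromatin from imaginal discs and brains; TAP-tagged proteins immunoprecipitated with peroxidase anti-peroxidase via the protein A moiety. Triplicate ChIPs from three independent chromatin preparations per genotype. qPCR read-out given as mean percentage of input precipitated per region, ±SD.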

mobility shift / association with DNA [1]: fails to stably associate with DNA
B1: Sfmbt 4MBT domain: four malignant brain tumor (4MBT) domain of Drosophila Sfmbt (protein, UniProt Q9VK33 532-980, looked up, fragment)
chain: PTHSYDWLPRLSKENFNAAPVTCFPHAPGCEVWDNLGVGMKVEVENTDCDSIEVIQPGQTPTSFWVATILEIKGYKALMSYEGFDTDSHDFWVNLCNAEVHSVGWCATRGKPLIPPRTIEHKYKDWKDFLVGRLSGARTLPSNFYNKINDSLQSRFRLGLNLECVDKDRISQVRLATVTKIVGKRLFLRYFDSDDGFWCHEDSPIIHPVGWATTVGHNLAAPQDYLERMLAGREAMIEVHEDDATIELFKMNFTFDEYYSDGKTNSFVEGMKLEAVDPLNLSSICPATVMAVLKFGYMMIRIDSYQPDASGSDWFCYHEKSPCIFPAGFCSVNNISVTPPNGYDSRTFTWEGYLRDTGAVAAGQHLFHRIIPDHGFEVGMSLECADLMDPRLVCVATVARVVGRLLKVHFDGWTDEYDQWLDCESADIYPVGWCVLVNHKLEGPPRVAH
modifications: 4MBT domain

binding affinity change, Ser633 and Ser673 to proline [2]: twofold decrease in the binding affinity | mobility shift / association with DNA [1]: induces a mobility shift
B2: Pho: full-length Drosophila Pleiohomeotic, PRE-binding PcG protein (protein, UniProt Q8ST83 1-520, looked up)
chain: MAYERFGIILQSEQYDEDIGNTKVNQKMNEGNHYDLHRKNAFDRIIHSESKKGDNVINYNIHENDKIKAADNIFSSKLKMNPNMSYEMNINCFKNIGYGENQETSKVLTNSLSNNDINTEESGVVDKNSPFLTLGTTILNSNGKSRRWEQKLVHIKTMEGEFSVTMWASGISDDEYSGSDQIVGASDLLKGKEEFGIDGFTSQQNKEYQKMESKFTNAQTLEMPHPISSVQIMDHLIKERGNLSQENNISERILSKTTLSFEEPILLPDSSSIELVNETAAMTINNHRTLSNHTGNTGDLHALPSSVPFRIGLHEGQVNDCLSTISQSTHQDNTDSTGCGEMNLSEVTVSYTNDKKIACPHKGCNKHFRDSSAMRKHLHTHGPRVHVCAECGKAFVESSKLKRHQLVHTGEKPFQCTFEGCGKRFSLDFNLRTHVRIHTGDRPFVCPFDACNKKFAQSTNLKSHILTHAKAKRNTSISGKSGCSNAESNSQSEDTSANYVKVELQDSVTENHVPFVVYAD
modifications: full-length
stable complex formation with Scm in vitro [3]: fails to form a stable complex

B3: Sfmbt^G635K/A638E: full-length Sfmbt with G635K/A638E mutations (protein)
chain: MNPSELRMMWMSSQYNSERITLEDAATLLGHPTVGLSVMEDLSAHQPTLDMNPMMSLMGGDFTGQAAATAAALGVQPGTLIATNSNNLYGFAHMGGLQQQLLQQSAAAAVFQNYAEAMDNDVENGMVGMAMEAVVDDDDQVYGQRDNNFDDNGSELEPKQEIINIDDFVMMNEDNNSYDGTDFMTSSDKDISQSSSSCMAQMPGSLGVPGVEHDLLVPLPDGLLHHKLLGTTLVPAMGTLNGNAFGNIMVSTENTSSKQMQRTYSTAKGANSTATTATCSASTSSALRSQRKTRKIEPVNRPGLVLKTPIAYRGNIDPSVIPIQKDGMAVCKRCGAIGVKHTFYTKSRRFCSMACARGELYSLVLNTKMEGDQATTSSPDPGAGSESADLPGDQQQSQSDIELDLHAAHIKNANYRFRITDQSKITQLNSFGEPMSMGGDAAANNVQMAADETIAALNGGAVGDATAPGSTEEGASTPNSYLSAAPTPKALRLFKDIYPQDDLPQIPKYERLPVPCPQMEKIISIRRRMYDPTHSYDWLPRLSKENFNAAPVTCFPHAPGCEVWDNLGVGMKVEVENTDCDSIEVIQPGQTPTSFWVATILEIKGYKALMSYEGFDTDSHDFWVNLCNAEVHSVKWCETRGKPLIPPRTIEHKYKDWKDFLVGRLSGARTLPSNFYNKINDSLQSRFRLGLNLECVDKDRISQVRLATVTKIVGKRLFLRYFDSDDGFWCHEDSPIIHPVGWATTVGHNLAAPQDYLERMLAGREAMIEVHEDDATIELFKMNFTFDEYYSDGKTNSFVEGMKLEAVDPLNLSSICPATVMAVLKFGYMMIRIDSYQPDASGSDWFCYHEKSPCIFPAGFCSVNNISVTPPNGYDSRTFTWEGYLRDTGAVAAGQHLFHRIIPDHGFEVGMSLECADLMDPRLVCVATVARVVGRLLKVHFDGWTDEYDQWLDCESADIYPVGWCVLVNHKLEGPPRVAHQQAPKPAPKPKIQRKRKPKKGAAGGKTPTDNNTQSVKSRTIALKTTPHLPKLSIKLELKPEHHNAAFYENNQPEEEGDEEDPDADGDGDGSTSHISEQSTTQSSSDLIAGSGSGSGSASLVTLATGSNKTNSSATNNKYIPRLADIDSSEPHLELVPDTWNVYDVSQFLRVNDCTAHCDTFSRNKIDGKRLLQLTKDDIMPLLGMKVGPALKISDLIAQLKCKVNPGRARSHKTNKSPFL
interaction with Flag-tagged Pho [4]: completely failed to interact

B4: Sfmbt-CTAP: wild-type Sfmbt with C-terminal tandem affinity purification tag, expressed from transgene (protein)
chain: B3 chain with K635G, E638A
modifications: left off: TAP tag, C-terminal, kept
coimmunoprecipitation of endogenous Pho [5]: robustly coimmunoprecipitated | repression of Ubx in Sfmbt^1 mutant clones [6]: rescues repression of Ubx

B5: Sfmbt^G635K/A638E-CTAP: Sfmbt double point mutant with C-terminal TAP tag, expressed from transgene (protein)
chain: B3 chain
modifications: left off: TAP tag, C-terminal, kept
coimmunoprecipitation of endogenous Pho [5]: only poorly coimmunoprecipitated | reduction of ChIP signals at Ubx PREs [7]: reduced only twofold to threefold | repression of Ubx in Sfmbt^1 mutant clones [6]: severely compromised repressor activity
